Measured values reported in ChEMBL document CHEMBL4145455, “Design, synthesis and evaluation of novel phenyl propionamide derivatives as non-nucleoside hepatitis B virus inhibitors” (Eur J Med Chem, 2018).
pEC50, pIC50: −log10 of the molar value.

Experiments:
[1] = Cytotoxicity against human HepG2(2.2.15) cells assessed as reduction in cell viability after 72 hrs by MTT assay; format: cell-based
How it was run: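 Confluent HepG2 2.2.15 cells exposed to graded compound concentrations for 72 h alongside untreated controls on each plate; viability by MTT uptake, absorbance 490 nm relative to untreated cells; CC50 = concentration killing 50% of cells. Three replicates.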

Hepatitis B virus [2] = experiment: Antiviral activity against HBV infected in human HepG2(2.2.15) cells assessed as inhibition of viral DNA replication at 20 uM after 6 days by RT-PCR method relative to control; format: functional; settings: HepG2 2.2.15, 144 h
How it was run: (§1)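 HepG2 2.2.15 cells (stable HBV genome; DMEM, 10% FBS, G418 0.38 mg/mL) seeded 2×10^5/well, recovered 24 h, then compound in assay medium (single 20 or 4 μM, or dose series for IC50), medium changed every 2 days; after 6 days HBV DNA extracted and quantified by real-time PCR. Mean ± SD, ≥3 independent experiments in duplicate.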

Hepatitis B virus [3] = experiment: Antiviral activity against lamivudine/entecavir resistant HBV harboring reverse transcriptase L180M/M204V/T184L mutant infected in human […] after 72 hrs by RT-PCR method; format: functional, organism-based
How it was run: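 HepG2 cells (2×10^5 per well) were plated, incubated overnight, then transiently transfected for 24 h with a plasmid carrying the full HBV genome with rtL180M + rtM204V + rtT184L. Medium was discarded, cells washed with PBS, then treated across a dose range in fresh medium for 72 h. Intracellular HBV DNA replicative intermediate was quantified by real-time PCR. IC50 is 50% inhibition of DNA replication.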

[4] = target: T1, Protein P (Duck hepatitis B virus (strain Germany/DHBV-3) (DHBV)) (UniProt P0C691); experiment: (§2) Inhibition of DHBV reverse transcriptase polymerase activity expressed in reticulocyte system assessed as reduction in elongation of viral minus strand DNA in presence of [alpha32P]DNA
T1 sequence (whole entry): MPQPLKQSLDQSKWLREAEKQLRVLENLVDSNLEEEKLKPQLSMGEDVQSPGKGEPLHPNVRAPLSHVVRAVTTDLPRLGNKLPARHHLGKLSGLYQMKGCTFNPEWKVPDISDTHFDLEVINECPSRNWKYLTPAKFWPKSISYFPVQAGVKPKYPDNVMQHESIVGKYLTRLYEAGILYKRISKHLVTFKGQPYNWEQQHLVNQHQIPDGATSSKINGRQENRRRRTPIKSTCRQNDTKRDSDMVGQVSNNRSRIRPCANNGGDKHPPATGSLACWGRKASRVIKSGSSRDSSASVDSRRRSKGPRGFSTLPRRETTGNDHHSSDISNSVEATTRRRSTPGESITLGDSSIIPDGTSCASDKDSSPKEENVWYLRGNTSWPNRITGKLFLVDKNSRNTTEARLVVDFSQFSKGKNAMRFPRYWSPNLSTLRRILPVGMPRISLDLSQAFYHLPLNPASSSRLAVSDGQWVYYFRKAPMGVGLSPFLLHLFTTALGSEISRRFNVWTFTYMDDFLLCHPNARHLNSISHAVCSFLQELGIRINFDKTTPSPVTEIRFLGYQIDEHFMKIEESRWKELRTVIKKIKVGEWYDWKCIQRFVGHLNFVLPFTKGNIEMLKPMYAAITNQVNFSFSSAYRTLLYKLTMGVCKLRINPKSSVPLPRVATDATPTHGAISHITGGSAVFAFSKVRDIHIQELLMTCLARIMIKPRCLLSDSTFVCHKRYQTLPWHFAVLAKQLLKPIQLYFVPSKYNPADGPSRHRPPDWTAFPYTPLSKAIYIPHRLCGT
How it was run: (§3)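 DHBV polymerase expressed in vitro in reticulocyte lysate; reverse transcriptase activity followed as [α32P]-dNTP incorporation into viral minus-strand DNA, with or without increasing inhibitor concentrations.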

Protein P = target: T2, Protein P (Duck hepatitis B virus (strain Germany/DHBV-3) (DHBV), UniProt P0C691); experiment: as §2; how it was run: as §3
T2 sequence (P0C691 whole entry): T1 sequence (whole entry)

Hepatitis B virus [5] = experiment: Antiviral activity against HBV infected in human HepG2(2.2.15) cells assessed as inhibition of intracellular viral pregenomic RNA expression at 1 uM after 6 days by TRIzol reagent based RT-PCR method relative to control; format: functional; settings: HepG2 2.2.15, 144 h
How it was run: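 HepG2 2.2.15 cells at 6×10^5 per well treated 6 days at 1 μM; total cellular RNA extracted and intracellular HBV pgRNA quantified by real-time PCR.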

Hepatitis B virus [6] = experiment: Antiviral activity against HBV infected in human HepG2(2.2.15) cells assessed as inhibition of viral DNA replication after 6 days by RT-PCR method; format: functional, organism-based; settings: HepG2 2.2.15, 144 h; how it was run: as §1
[7] = Selectivity index, ratio of CC50 for human HepG2(2.2.15) cells to IC50 for antiviral activity against HBV infected in human HepG2(2.2.15) cells assessed as inhibition of viral DNA replication; format: toxicity, cell-based; settings: read-out: Ratio CC50/IC50
How it was run: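 SI calculated as CC50 (72 h MTT, HepG2 2.2.15) divided by IC50 for inhibition of HBV DNA replication measured by real-time PCR.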

[8] = Selectivity index, ratio of CC50 for human HepG2(2.2.15) cells to IC50 for antiviral activity against lamivudine/entecavir resistant HBV harboring reverse transcriptase L180M/M204V/T184L mutant infected in human HepG2(2.2.15) cells; format: toxicity, cell-based; settings: read-out: Ratio CC50/IC50
How it was run: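 SI = CC50/IC50. CC50 comes from HepG2 2.2.15 cells grown to confluence and treated for 72 h, with MTT absorbance at 490 nm relative to untreated cells, in triplicate. IC50 comes from mutant-plasmid-transfected HepG2 cells treated for 72 h, with HBV DNA measured by real-time PCR.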

Hepatitis B virus [9] = experiment: Antiviral activity against HBV infected in human […] cells assessed as inhibition of viral DNA replication at 1 uM after 72 hrs by RT-PCR method relative to control; format: functional
How it was run: (§4)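 HepG2 cells (2×10^5/well) transfected overnight-plated, 24 h with plasmid carrying wild-type or rtL180M+rtM204V+rtT184L resistant HBV; after PBS wash, fresh medium with lamivudine 100 μM, entecavir 10 μM, or test compounds 1 μM (one at 10 μM) for 72 h; replicative intermediate HBV DNA measured by real-time PCR.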

Hepatitis B virus [10] = experiment: Antiviral activity against lamivudine/entecavir resistant HBV harboring reverse transcriptase L180M/M204V/T184L mutant infected in human […] cells assessed as inhibition of viral DNA replication at 1 uM after 72 hrs by RT-PCR method relative to control; format: functional
How it was run: (§5)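 HepG2 cells (not 2.2.15) were transiently transfected for 24 h with a plasmid carrying the rtL180M + rtM204V + rtT184L mutant HBV genome, alongside wild-type. After a PBS wash, cells received a single concentration (1, 10 or 100 µM) in fresh medium for 72 h. HBV DNA replicative intermediate was measured by real-time PCR and compared with the wild-type group.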

Hepatitis B virus [11] = experiment: Antiviral activity against HBV assessed as inhibition of viral DNA replication; format: functional, organism-based
How it was run: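 HepG2 cells transiently transfected with wild-type HBV genome, or the rtL180M+rtM204V+rtT184L lamivudine/entecavir-resistant mutant, for 24 h, washed, then exposed in dose-dependent manner; after 72 h HBV DNA replicative intermediate extracted and quantified by real-time PCR. IC50 = concentration giving 50% inhibition of DNA replication; mean ± SD of at least three independent experiments, duplicate measurements.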

Hepatitis B virus [12] = experiment: Antiviral activity against HBV infected in human HepG2(2.2.15) cells assessed as inhibition of viral DNA replication at 4 uM after 6 days by RT-PCR method relative to control; format: functional; settings: HepG2 2.2.15, 144 h; how it was run: as §1
Hepatitis B virus [13] = experiment: Antiviral activity against HBV infected in human […] at 10 uM after 72 hrs by RT-PCR method relative to control; format: functional; how it was run: as §4
Hepatitis B virus [14] = experiment: Antiviral activity against lamivudine/entecavir resistant HBV harboring reverse transcriptase L180M/M204V/T184L mutant infected in human […] at 10 uM after 72 hrs by RT-PCR method relative to control; format: functional; how it was run: as §5

pIC50 (Hepatitis B virus [6])	SMILES	CC50 at 72 h [1]	inhibition at 20 µM (Hepatitis B virus [2])	selectivity ratio [7]	other results
	O=C(N[C@H](CO)Cc1ccccc1)/C(=C\c1ccccc1Cl)NC(=O)c1ccccc1	> 100 µM	29.8%		
	Cc1cccc(/C=C(/NC(=O)c2ccccc2)C(=O)N[C@H](CO)Cc2ccccc2)c1	> 100 µM	15.8%		
	O=C(N[C@H](CO)Cc1ccccc1)/C(=C\c1ccccc1)NC(=O)c1ccccc1F	> 100 µM	51.4%		
5.14	O=C(N[C@H](CO)Cc1ccccc1)/C(NC(=O)c1ccccc1)=C(/Br)c1ccccc1Br	> 100 µM	76.6%	> 13.8	
	CC(=O)OC[C@H](Cc1ccccc1)NC(=O)[C@H](Cc1ccccc1)NC(=O)c1ccccc1	> 100 µM	60.6%		pIC50 (Hepatitis B virus [11]): 4.95
5.61	O=C(N[C@H](CO)Cc1ccccc1)/C(NC(=O)c1ccccc1F)=C(/Br)c1ccccc1	> 100 µM	76.4%	41	
	CCN(CC)C(=O)[C@H](Cc1ccc(OCCN(C)C)cc1)NC(=O)c1ccccc1	> 100 µM	17.5%		
5.41	O=C(N[C@H](CO)Cc1ccccc1)/C(NC(=O)c1ccccc1)=C(/Br)c1ccccc1	> 100 µM	77.6%	> 25.9	
	O=C(N[C@@H](Cc1ccc(O)cc1)C(=O)N1CCCCC1)c1ccccc1	> 100 µM	19.5%		
	O=C(N[C@H](CO)Cc1ccccc1)/C(=C\c1ccc(O)cc1)NC(=O)c1ccccc1	> 100 µM	24.9%		
	CN(C)CCOc1ccc(C[C@H](NC(=O)c2ccccc2)C(=O)N2CCCC2)cc1	> 100 µM	47.6%		
	O=C(N[C@@H](Cc1ccccc1)C(=O)N1CCCCC1)c1ccccc1	> 100 µM	42.3%		
5.26	N#Cc1ccc(/C(Br)=C(/NC(=O)c2ccccc2)C(=O)N[C@H](CO)Cc2ccccc2)cc1	> 100 µM	75.1%	18.2	
	C=C1[C@H](CO)[C@@H](O)C[C@@H]1n1cnc2c(=O)[nH]c(N)nc21 [ENTECAVIR]				inhibition at 10 µM (Hepatitis B virus [13]): 95.7%; inhibition at 10 µM (Hepatitis B virus [14]): 17.9%
5.35	O=C(N[C@H](CO)Cc1ccccc1)/C(NC(=O)c1ccccc1)=C(/Br)c1ccc(Br)cc1	> 100 µM	73.1%	> 22.5	
	CN(C)CCOc1ccc(C[C@H](NC(=O)c2ccccc2)C(=O)N2CCCCC2)cc1	> 100 µM	51.6%		
5.73	O=C(N[C@H](CO)Cc1ccccc1)/C(NC(=O)c1ccccc1)=C(/Br)c1ccccc1Cl	66.7 µM	80.2%	35.5	
	N#Cc1ccc(/C=C(/NC(=O)c2ccccc2)C(=O)N[C@H](CO)Cc2ccccc2)cc1	> 100 µM	10.2%		
	O=C(N[C@H](CO)Cc1ccccc1)/C(=C\c1ccccc1Br)NC(=O)c1ccccc1	> 100 µM	26.2%		
	CN(C)CCOc1ccc(C[C@H](NC(=O)c2ccccc2)C(=O)N2CCOCC2)cc1	> 100 µM	24.9%		
	CN(C)CCOc1ccc(C[C@H](NC(=O)c2ccccc2)C(=O)N[C@H](CO)Cc2ccccc2)cc1	> 100 µM	69.2%		
	CN(C)CCOc1ccc(/C=C(/NC(=O)c2ccccc2)C(=O)N[C@H](CO)Cc2ccccc2)cc1	> 100 µM	37.5%		
	O=C(N[C@H](CO)Cc1ccccc1)/C(=C\c1ccc(Br)cc1)NC(=O)c1ccccc1	72.7 µM			inhibition at 4 µM (Hepatitis B virus [12]): 39%

SMILES	pIC50 (Hepatitis B virus [6])	CC50 at 72 h [1]	inhibition at 20 µM (Hepatitis B virus [2])	selectivity ratio [7]	other results
Cc1cccc(/C(Br)=C(/NC(=O)c2ccccc2)C(=O)N[C@H](CO)Cc2ccccc2)c1	6.34	> 100 µM	87.6%	> 217	pIC50 (Hepatitis B virus [3]): 6.11; inhibition [4]: Dose-dependent effect; pEC50 (Protein P): 4.47; inhibition at 1 µM (Hepatitis B virus [5]): 49.4%; selectivity ratio [8]: > 130; inhibition at 1 µM (Hepatitis B virus [9]): 61.4%; inhibition at 1 µM (Hepatitis B virus [10]): 65.9%
CN(C)CCOc1ccc(/C(Br)=C(/NC(=O)c2ccccc2)C(=O)N[C@H](CO)Cc2ccccc2)cc1	6.85	21.4 to 28.7 µM		153	pIC50 (Hepatitis B virus [3]): 6.49; inhibition at 4 µM (Hepatitis B virus [12]): 99.5%; selectivity ratio [8]: 89.7; inhibition at 1 µM (Hepatitis B virus [9]): 79.6%; inhibition at 1 µM (Hepatitis B virus [10]): 80.1%
O=C(N[C@H](CO)Cc1ccccc1)/C(NC(=O)c1ccccc1)=C(/Br)c1ccc(O)cc1	5.70	34.3 to 39 µM		19.5	pIC50 (Hepatitis B virus [3]): 5.53; inhibition at 4 µM (Hepatitis B virus [12]): 63.2%; selectivity ratio [8]: 11.6; inhibition at 1 µM (Hepatitis B virus [9]): 34.8%; inhibition at 1 µM (Hepatitis B virus [10]): 43.2%
